{"source": "paper PMC10120002", "about": "(Proceedings of the National Academy of Sciences of the …, 2023)", "target": "recombinant Cdk5/p25 complex (Homo sapiens, UniProt Q00535+Q15078)", "sequence (Q00535 whole entry)": "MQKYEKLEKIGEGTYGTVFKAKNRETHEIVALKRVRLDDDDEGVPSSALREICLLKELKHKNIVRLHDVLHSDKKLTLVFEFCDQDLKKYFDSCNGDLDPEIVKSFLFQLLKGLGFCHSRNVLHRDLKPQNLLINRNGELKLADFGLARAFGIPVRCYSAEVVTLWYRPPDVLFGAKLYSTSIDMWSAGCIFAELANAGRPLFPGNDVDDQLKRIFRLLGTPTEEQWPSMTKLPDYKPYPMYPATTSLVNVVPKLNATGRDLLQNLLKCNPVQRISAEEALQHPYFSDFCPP", "sequence (Q15078 99-307 limits assumed)": "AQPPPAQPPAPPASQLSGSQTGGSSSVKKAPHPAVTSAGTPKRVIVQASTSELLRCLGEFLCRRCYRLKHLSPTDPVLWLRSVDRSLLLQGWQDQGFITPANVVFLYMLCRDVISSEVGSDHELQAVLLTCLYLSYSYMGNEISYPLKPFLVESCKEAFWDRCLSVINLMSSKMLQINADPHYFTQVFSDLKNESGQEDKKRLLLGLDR", "assay": "IP-linked Cdk5 kinase assay, recombinant Cdk5/p25, histone H1", "assay_type": "biochemical", "conditions": "recombinant Cdk5/p25, overnight incubation, vs solvent control", "method_in_brief": "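Recombinant Cdk5/p25 complex incubated overnight with test peptide or solvent control, then immunoprecipitated with anti-Cdk5 antibody overnight at 4 °C. The immunocomplex was used for a kinase reaction with histone H1 as substrate and ³²P label, resolved on 12% SDS-PAGE, dried, and exposed to film for several hours. ³²P-histone H1 band intensity was quantified, with Coomassie staining as loading check. Six replicates from two independent experiments.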", "note": "Ends that are not written are not given here.", "data": [{"sequence": "ARAFGIPVRCYS [Cdk5i]", "values": [{"measurement": "reduction of histone H1 phosphorylation by Cdk5/p25", "value": "~ 22%"}]}]}
